Source: ChEMBL document CHEMBL1148085, “Indole alkaloids from Peschiera laeta that enhance vinblastine-mediated cytotoxicity with multidrug-resistant cells” (1994)
Values after ≈ are worked out from the molar mass of the structure shown. Active and inactive are the calls of the source. No cut-off for these calls is given here.

Legend:
HT = test: Cytotoxicity against human HT cells by SRB assay; assay type: functional; settings: read-out: ED50 (the source's name)
Outline: (§1)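 Compounds in 10% DMSO added to cell suspension; 72 h at 37° in humidified 5% CO2. Cells fixed with cold trichloroacetic acid at 4° for 1 h, sulforhodamine B stained 30 min, dye solubilized in 10 mM Tris base, OD 515 nm. A zero-day control was subtracted. Survival is relative to solvent-treated cultures over various concentrations.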

SK-MEL-2 = test: Cytotoxicity against human SK-MEL-2 cells by SRB assay; assay type: functional; settings: read-out: ED50 (the source's name); outline: as §1
Lu1 = test: Cytotoxicity against human Lu1 cells by SRB assay; assay type: functional; settings: read-out: ED50 (the source's name); outline: as §1
[1] = Cytotoxicity against human BC1 cells by SRB assay; assay type: functional; settings: read-out: ED50 (the source's name); outline: as §1
P388 = test: Cytotoxicity against mouse P388 cells after 48 hrs by SRB assay; assay type: functional; settings: P388, 48 h, read-out: ED50 (the source's name)
Outline: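 P-388 cells at 10×10^4 cells/ml, exposed to compounds for 48 h at 37° in 5% CO2. Plates were centrifuged and supernatant removed, then cells fixed with 20% trichloroacetic acid at 4° for 1 h. Sulforhodamine B staining and OD read as for the adherent lines. Survival is relative to solvent controls.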

[2] = Cytotoxicity against human drug-resistant KBV1 cells by SRB assay in absence of vinblastine; assay type: functional; settings: KB-V1, read-out: ED50 (the source's name); outline: as §1
[3] = Cytotoxicity against human U373 cells by SRB assay; assay type: functional, U-373MG ATCC; settings: U373 MG, read-out: ED50 (the source's name); outline: as §1
ZR-75-1 = test: Cytotoxicity against human ZR-75-1 cells by SRB assay; assay type: functional; settings: read-out: ED50 (the source's name); outline: as §1
[4] = Cytotoxicity against human drug-resistant KBV1 cells by SRB assay in presence of vinblastine; assay type: functional; settings: KB-V1, read-out: ED50 (the source's name)
Outline: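 Same SRB protocol (72 h, 37°, 5% CO2, TCA fix, OD 515 nm, zero-day subtraction). KB-V1 cells were exposed to various compound concentrations with vinblastine at 1 μg/ml in the medium. Survival is relative to solvent-treated controls.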

Col2 = test: Cytotoxicity against human Col2 cells by SRB assay; assay type: functional; settings: read-out: ED50 (the source's name); outline: as §1
LNCaP = test: Cytotoxicity against human LNCAP cells by SRB assay; assay type: functional; settings: read-out: ED50 (the source's name); outline: as §1
A-431 = test: Cytotoxicity against human A431 cells by SRB assay; assay type: functional; settings: read-out: ED50 (the source's name); outline: as §1
KB = test: Cytotoxicity against human KB cells by SRB assay; assay type: functional; settings: read-out: ED50 (the source's name); outline: as §1
KBV1 = test: Inhibition of ATP-dependent [3H]vinblastine binding to p-glycoprotein in multidrug-resistant human KBV1 cells; assay type: cell-based
Outline: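 Plasma membrane vesicles from KB-V1 cells (60 μg protein) as P-glycoprotein source. Incubated with […] [3H]vinblastine and various compound concentrations (from DMSO) for 20 min at room temperature. Terminated by filtration onto BSA-pretreated glass fiber filters.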

Which EC50 (HT) does the source give for `CC[C@H]1C[C@@H]2CN3CCc4c([nH]c5ccccc45)[C@](C(=O)OC)(C2)[C@H]13` [CORONARIDINE] here?
The EC50 was > 20 µg/mL.

And the EC50 (SK-MEL-2)?
Its EC50 is > 20 µg/mL.

What about the EC50 (Lu1) of the same compound?
Its EC50 is 10.9 µg/mL (≈ 32.2 µM).

And the EC50 [1]?
The EC50 was 7.5 µg/mL (≈ 22.2 µM).

What about the EC50 (P388) of the same compound?
Its EC50 is 3.8 µg/mL (≈ 11.2 µM).

And the EC50 [2]?
The EC50 was 11.2 µg/mL (≈ 33.1 µM).

What about the EC50 [3] of the same compound?
Its EC50 is 12 µg/mL (≈ 35.5 µM).

And the EC50 (ZR-75-1)?
The EC50 was > 20 µg/mL.

And the EC50 [4]?
The EC50 was 1.9 µg/mL.

What about the EC50 (Col2) of the same compound?
The EC50 was > 20 µg/mL.

And the EC50 (LNCaP)?
The EC50 was 10.7 µg/mL (≈ 31.6 µM).

And the EC50 (A-431)?
Its EC50 is 19.1 µg/mL (≈ 56.4 µM).

What about the EC50 (KB) of the same compound?
Its EC50 is 13.6 µg/mL (≈ 40.2 µM).

For `CC[C@]1(O)C[C@@H]2CN(CCc3c([nH]c4ccccc34)[C@@](C(=O)OC)(c3cc4c(cc3OC)N(C)[C@H]3[C@@](O)(C(=O)OC)[C@H](OC(C)=O)[C@]5(CC)C=CCN6CC[C@]43[C@@H]65)C2)C1` [VINBLASTINE], which EC50 (HT) is on record?
Its EC50 is 0.02 µg/mL (≈ 0.0247 µM).

What about the EC50 (SK-MEL-2) of the same compound?
The EC50 was 0.01 µg/mL (≈ 0.0123 µM).

What about the EC50 (Lu1) of the same compound?
Its EC50 is 0.02 µg/mL (≈ 0.0247 µM).

What about the EC50 [1] of the same compound?
The EC50 was 0.06 µg/mL (≈ 0.074 µM).

And the EC50 (P388)?
Its EC50 is 0.02 µg/mL (≈ 0.0247 µM).

What about the EC50 [2] of the same compound?
Its EC50 is 2.6 µg/mL (≈ 3.21 µM).

What about the EC50 [3] of the same compound?
Its EC50 is 1.1 µg/mL (≈ 1.36 µM).

And the EC50 (ZR-75-1)?
Its EC50 is 0.3 µg/mL (≈ 0.37 µM).

And the EC50 [4]?
Its EC50 is 0.5 µg/mL.

And the EC50 (Col2)?
Its EC50 is 0.01 µg/mL (≈ 0.0123 µM).

What about the EC50 (LNCaP) of the same compound?
The EC50 was 0.1 µg/mL (≈ 0.123 µM).

And the EC50 (A-431)?
The EC50 was 0.05 µg/mL (≈ 0.0617 µM).

What about the EC50 (KB) of the same compound?
The EC50 was 0.002 µg/mL (≈ 0.00247 µM).

For `C/C=C1/CC2[C@H](C(=O)OC)C(NC)Cc3c([nH]c4ccccc34)[C@@H](c3cc4c(cc3OC)C3CCN5C[C@H]6C[C@H](CC)[C@H]5[C@@](C(=O)OC)(C6)C3N4)C[C@H]12` (some centres not stated) [VOACAMINE], which Activity (KBV1) is on record?
The Activity was “Active”.
